ABCB6 inh 2 – inhibitors of human ABC transporter ABCB6. fluorescence ratio to DMSO, % at 10 µM. 360,000 tested, 0.19% active. K562-ABCB6 porphyrin accumulation, flow cytometry, 1 h; active compounds read low. Q9NP58. AID 602162;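 active = fluorescence ratio to DMSO below 75%, the collection mean minus 3 SD; inconclusive = too few cells collected in the well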;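 note: signal is porphyrin accumulated inside mitochondria; 100% equals median channel fluorescence of DMSO control wells; lower ratio means ABCB6 inhibition with less porphyrin fluorescence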
Target sequence (Q9NP58 whole entry, looked up): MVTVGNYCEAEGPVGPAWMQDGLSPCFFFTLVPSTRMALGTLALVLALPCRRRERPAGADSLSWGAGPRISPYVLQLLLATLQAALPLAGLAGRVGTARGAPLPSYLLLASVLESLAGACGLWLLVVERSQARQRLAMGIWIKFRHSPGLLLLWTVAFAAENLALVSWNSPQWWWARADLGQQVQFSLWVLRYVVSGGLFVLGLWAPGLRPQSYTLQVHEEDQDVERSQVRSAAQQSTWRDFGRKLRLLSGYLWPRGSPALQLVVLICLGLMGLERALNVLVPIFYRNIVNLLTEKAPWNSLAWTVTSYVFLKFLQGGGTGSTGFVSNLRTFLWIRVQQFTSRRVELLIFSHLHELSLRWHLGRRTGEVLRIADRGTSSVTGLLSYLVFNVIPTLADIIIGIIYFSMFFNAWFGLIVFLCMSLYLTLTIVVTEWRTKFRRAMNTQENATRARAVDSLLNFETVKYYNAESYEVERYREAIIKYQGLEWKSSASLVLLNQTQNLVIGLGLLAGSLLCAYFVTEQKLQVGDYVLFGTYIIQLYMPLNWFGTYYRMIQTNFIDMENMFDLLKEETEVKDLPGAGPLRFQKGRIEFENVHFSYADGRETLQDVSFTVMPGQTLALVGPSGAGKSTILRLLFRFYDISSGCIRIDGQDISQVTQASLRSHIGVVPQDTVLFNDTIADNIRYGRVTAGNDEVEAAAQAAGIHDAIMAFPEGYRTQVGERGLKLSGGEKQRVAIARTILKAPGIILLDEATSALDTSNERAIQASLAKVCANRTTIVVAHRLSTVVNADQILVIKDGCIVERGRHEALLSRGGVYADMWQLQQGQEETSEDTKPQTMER
Myeloid diff MLP – myeloid differentiation induction; 360,000 tested, 1% active; ER-HoxA9 myeloid progenitors, lysozyme-GFP differentiation, flow cytometry; calls only at 10 µM;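 active = normalized GFP-positive differentiation at or above the plate's own cutoff, the solvent-only control mean plus 3 SD; inconclusive = no clear call, values can overlap the other calls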;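 note: cells exposed to compound for four days before flow analysis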
Xi reactivation – reactivates the inactive X chromosome in mouse fibroblasts; XiGFP mouse fibroblasts, % GFP-positive cells imaging, 3 d; cells co-treated with 5-aza-dC sensitizer; scaled so ellipticine positive control = 100%; activation, % at 7.58 µM; 360,000 tested, 0.055% active;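 active = mean normalized replicate activation at least 10% and every replicate at or above 10%; inconclusive = only one of the two criteria met; inactive = mean below 10% and not all replicates reach 10%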;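 note: 0% = median of on-plate neutral control wells and 100% = ellipticine 6 µM median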
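System: 68-5-11 XiGFP fibroblast line; Timing: 3 days compound exposure; Compound dosing: one concentration, pinned; Benchmarks: positive control ellipticine, 6 µM final; Buffer or medium: DMEM containing 5-aza-dC.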
* = called active by the depositor; i = inactive; ? = inconclusive; / = no result shown; + = active, no number. This is one part of a sample in which hits are shown more often than they occur.

SMILES	ABCB6 inh 2	Myeloid diff MLP	Xi reactivation
O=C(/C=C/c1cn(CC(O)CN2CCCCC2)c2ccccc12)c1cccs1 (stereo not given)	117	+	10
CCN(CC)c1ccc(-c2sc(Nc3ccccc3)n[n+]2-c2ccc(F)cc2)cc1	801	+	0
Cc1ccc(S(=O)(=O)N[C@@H]2CC[C@H](CC(=O)N3CCc4ccccc4C3)O[C@H]2CO)cc1	/	/	0
CCCC#Cc1ccc([C@@H]2[C@H]3CN(S(=O)(=O)c4ccccc4F)CCCCN3[C@H]2CO)cc1	/	/	0
O=C(O)[C@H]1[C@H](CO)[C@H]2Cn3c(ccc(-c4cncnc4)c3=O)[C@H]2N1C(=O)C1CCCC1	/	/	0
Cc1ccc(-n2ncc3c(NCc4ccco4)ncnc32)cc1C	98	i	0
Nc1c(C(=O)Nc2nc3ccccc3s2)sc2nc(-c3cccs3)ccc12	288	+	/
O=[N+]([O-])c1ccccc1-c1ccc(C(=S)N2CCCC2)o1	109	+	0
COc1ccc2c3c(n(C)c2c1)[C@@H](CO)N(C(=O)C1CCCC1)CC31CCN(C(=O)CC2CC2)CC1	/	/	0
CCC(=O)N1CC[C@H]2[C@H](CO)Nc3ccc(-c4ccc(F)cc4)cc3[C@H]21	/	/	0
O=C1NC(=Nc2cccc(O)c2)S/C1=C\c1cccc([N+](=O)[O-])c1	103	i	0
C[C@@H]1CCCCO[C@H](CN(C)C(=O)c2ccccc2)[C@@H](C)CN([C@@H](C)CO)C(=O)c2cc(NS(=O)(=O)c3cccs3)ccc2O1	/	/	2
C=CCc1cccc2cc(C(=O)NC(C)(C)C)c(=O)oc12	90	i	/
CCCC(=O)Nc1ccc2c(c1)C(=O)N(C)[C@@H]1CC[C@H](CC(=O)NCc3ccccc3Cl)O[C@@H]1CO2	/	/	0
CC=Cc1ccc2n(c1=O)C[C@H]1[C@H](CO)[C@@H](C(=O)NC3CCC3)N(CCC)[C@@H]21 (mixture of isomers)	/	/	0
CN(C)C(=O)C[C@@H]1C=C[C@@H](NC(=O)C2CC2)[C@H](CO)O1	/	/	0
CCC(C)/C(C)=N/NC(=O)c1ccc(COc2ccc(Cl)c(C)c2)cc1 (stereo not given)	101	+	0
CN(CC(=O)Nc1ccc(Cl)cc1)Cc1cc(=O)n2ccsc2n1	105	i	0
CCOC(=O)c1sc2cc([N+](=O)[O-])cc(SCC(C)C)c2c1N	i	+	/
Cc1ccccc1C1C(C#N)=C2N=C(N)c3c(sc4c3CCCCC4)N2C2=C1C(=O)CC(C)(C)C2 (stereo not given)	126	+	/
Cc1ccc(C(=O)NCc2ccco2)o1	92	+	0
C/C=C/c1ccc([C@@H]2[C@@H](CN(C(=O)COC)C(C)C)N(C(C)=O)[C@H]2CO)cc1	/	/	0
COc1ccc(N2CCN(Cc3nc4c(c(=O)[nH]c(=O)n4C)n3Cc3cccc(Cl)c3)CC2)cc1	100	+	0
C=CCc1cccc2ccc(=O)oc12	117	+	0
COc1ccc(N(CC(=O)Nc2cc(Cl)ccc2OC)S(=O)(=O)c2c(C)noc2C)cc1	103	+	/
SMILES	ABCB6 inh 2	Myeloid diff MLP	Xi reactivation
C[C@@H]1CCCCO[C@H](CN(C)C(=O)NC2CCCCC2)[C@@H](C)CN([C@@H](C)CO)C(=O)c2cc(NC(=O)Nc3ccc(C(F)(F)F)cc3)ccc2O1	/	/	0
O=CNc1cc(-c2ccccc2)cn2c(-c3ccc(F)c(Cl)c3)cnc12	104	i	0
CCCC#Cc1ccc([C@@H]2[C@H](CO)N3CCCCN(C(=O)NC4CCCC4)C[C@@H]23)cc1	/	/	0
COC1=C/C(=C/c2c(N)n3nc(CC(=O)N4CCCC4)sc3nc2=O)C=CC1=O	140	i	0
CC(C)NC(=O)Nc1ccc2c(c1)C(=O)N([C@H](C)CO)C[C@@H](C)[C@@H](CN(C)Cc1ccc(C(=O)O)cc1)OCCCC[C@H](C)O2	/	/	0
COCC(=O)N(C)C[C@@H]1Oc2cc(-c3ccc(C#N)cc3)ccc2S(=O)(=O)N([C@@H](C)CO)C[C@@H]1C	/	/	-1
COC(=O)C[C@@H]1C[C@H]2c3cc(NC(=O)Nc4ccc(C(F)(F)F)cc4)ccc3O[C@H]2[C@H](CO)O1	/	/	0
COc1cccc(S(=O)(=O)N2CC[C@@H]3[C@H]2c2cc(C#Cc4cccnc4)ccc2N[C@@H]3CO)c1	/	/	0
CCN(C(=O)CN1CCCCC1)c1c(N)n(Cc2ccccc2)c(=O)[nH]c1=O	94	i	-1
O=C1COc2ccc(S(=O)(=O)NCCc3ccccc3)cc2N1	91	+	0
CC1(C(=O)NS(=O)(=O)c2ccc(C#N)cc2)CCN1C(=O)Cc1ccsc1 (stereo not given)	99	i	0
CC(=O)OCCCN1c2ccccc2Nc2nnc(-c3ccccc3)cc21	108	+	/
CC(C)(C)OC(=O)N1CCN(Cc2ccc(F)c(B(O)O)c2)CC1	98	+	0
C=CCC(C=C)S(=O)(=O)c1ccc(C)cc1 (stereo not given)	96	+	/
COc1cccc(NC(=O)N2C[C@@H](O)COC[C@@H]3O[C@H](CC(=O)NC4CCCC4)CC[C@H]32)c1	/	/	0
COc1ccc2c3c(n(C)c2c1)[C@@H](CO)N(Cc1nccs1)CC31CN(C)C1	/	/	0
CCOc1ccccc1C1C(C#N)=C(N)SC(N)=C1C#N	243	+	/
O=C(Cn1cc2c(n1)CCCC2)NC1CCCCCC1	104	i	0
CCCN(CC(=O)Nc1ccc(F)c(F)c1F)C(=O)Cn1c(=O)cnc2ccccc21	100	+	0
O=c1[nH]c(CSc2nc3ccccc3[nH]2)nc2c1cnn2-c1ccccc1	119	i	0
COc1ccc(N(CC(=O)N2CCc3ccccc32)S(=O)(=O)c2c(C)nn(C)c2C)cc1	102	i	0
C[C@@H]1CCCCO[C@H](CN(C)Cc2ccc(C(F)(F)F)cc2)[C@H](C)CN([C@@H](C)CO)C(=O)c2cc(NC(=O)c3ccccc3)ccc2O1	/	/	0
CCN(CC)c1ccc(/C=c2\sc3nc4ccccc4n3c2=O)c(O)c1	139	+	0
COCC(=O)Nc1ccc2c(c1)C(=O)N(C)C[C@@H](OC)[C@@H](C)CN(Cc1cccnc1)[C@@H](C)CO2	/	/	1
O=C1C2C(C(=O)N1/N=C/c1ccc([N+](=O)[O-])o1)C1C=CC2C12CC2 (stereo not given)	98	i	1
COc1ccccc1NC(=O)Cn1cnc2sc(C(=O)Nc3cc(OC)c(OC)c(OC)c3)c(C)c2c1=O	93	i	0
COc1ccc(C(=O)NC(=S)NNC(=O)c2cnccn2)cc1	96	?	/
CC(=O)Nc1sc2c(c1C(c1ccccc1Cl)N1CCN(CCO)CC1)CCCC2 (stereo not given)	105	+	0
CCOc1ccc(OCc2ccc(C(=O)N/N=C(\C)c3ccccn3)cc2)cc1	96	?	0
COCCOC(=O)C(C#N)c1nc2ccccc2nc1N1CCN(Cc2ccccc2)CC1 (stereo not given)	129	+	/
